# From PubChem BioAssay
# core dimer inh: blocks dimerization of HCV core protein; TR-FRET GST/Flag-core106 dimerization, 1536-well; inhibition, % at 5 µM; actives 0.33% (n = 300,000); AID 1899;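 active = inhibition above the mean of all tested compounds plus 3 SD, set per screening campaign, cut at about 45% in these data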
#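 Material: GST/Flag-tagged HCV core106 proteins. Incubation: 4 h, 22.5 °C incubation. Read-out basis: inhibition (%) from 671 over 617 nm ratio. Measured by: TR-FRET, excitation 340 nm, emission 617 and 671 nm.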
# DAGLB inh: diacylglycerol lipase beta (human) inhibition; Q8NCG7; HEK293T DAGLB membrane lysate, EnzChek fluorogenic substrate; inhibition, % at 5.17 µM; actives 0.059% (n = 340,000); AID 504411; in the data active = inhibition above about 34%;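 note: 0% = enzyme with vehicle and 100% = wells lacking enzyme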
# NS3 helicase inh: HCV NS3 helicase inhibition; actives 0.56% (n = 290,000); AID 1800; NS3 helicase DNA unwinding, Cy5 molecular beacon fluorescence; inhibition, % at 10.9 µM;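 active = inhibition above the mean of all tested compounds plus 3 SD, set per campaign, cut at about 35% in these data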;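 note: 0% = DMSO wells and 100% = thioflavine S control wells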
#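 Assay system – hepatitis C virus NS3 helicase domain fragment enzyme · Buffer or medium – MOPS pH 6.5, MgCl2, DTT, Tween20, BSA · Reagent – Cy5/quencher beacon DNA duplex and ATP to start · Compound – single 10.9 µM dose · Timing – 1 h at 25 °C · Technique – Cy5 beacon fluorescence read at start and 1 h · Measure – % inhibition of unwinding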
# GRK2 aptamer HTS: blocks RNA aptamer binding to human GRK2; bead flow cytometry, FAM-aptamer displacement from GRK2; P25098; actives 0.59% (n = 330,000); AID 488847; inhibition of aptamer binding, % at 10 µM;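 active = inhibition of aptamer binding above 40%, roughly 3 SD of noise, on plates passing a quality check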;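 note: median bead fluorescence of bound FAM aptamer so fluorescent compounds give negative values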
# Target sequence (P25098 whole entry, looked up): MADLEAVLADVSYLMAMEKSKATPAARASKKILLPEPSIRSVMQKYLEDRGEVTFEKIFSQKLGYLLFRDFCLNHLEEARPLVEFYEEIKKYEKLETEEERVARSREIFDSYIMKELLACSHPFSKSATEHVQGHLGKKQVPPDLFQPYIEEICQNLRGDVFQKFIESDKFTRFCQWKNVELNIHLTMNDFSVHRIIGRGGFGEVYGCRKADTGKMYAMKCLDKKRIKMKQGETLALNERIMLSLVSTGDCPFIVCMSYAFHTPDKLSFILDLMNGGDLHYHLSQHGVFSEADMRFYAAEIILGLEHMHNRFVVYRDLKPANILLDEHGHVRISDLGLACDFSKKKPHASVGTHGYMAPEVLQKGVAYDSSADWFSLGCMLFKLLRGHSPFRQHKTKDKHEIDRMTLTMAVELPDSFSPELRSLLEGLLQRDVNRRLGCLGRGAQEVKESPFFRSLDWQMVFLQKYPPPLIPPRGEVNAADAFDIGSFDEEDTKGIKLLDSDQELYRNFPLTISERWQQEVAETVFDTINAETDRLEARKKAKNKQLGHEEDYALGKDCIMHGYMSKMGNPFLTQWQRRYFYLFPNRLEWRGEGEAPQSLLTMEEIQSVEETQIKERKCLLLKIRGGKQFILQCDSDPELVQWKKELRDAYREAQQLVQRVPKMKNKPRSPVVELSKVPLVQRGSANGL
# DNA FID counter: fluorescent intercalator displacement, NS3 helicase counter-screen; DNA fluorescent intercalator displacement, fluorescence; inhibition, % at 7.9 µM; actives 0.17% (n = 290,000); in the data active = inhibition above about 37%;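 note: 0% = vehicle and 100% = reference compound; higher means more ethidium bromide displaced from hairpin DNA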
# GPR7 antag: blocks human GPR7 receptor signaling | P48145 | inhibition, % at 4.4 µM | actives 1.1% (n = 290,000) | GPR7-expressing cells, fluorescence antagonist assay; in the data active = inhibition above about 16%, passing the limit was not always enough;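 note: cells stimulated with the agonist NPW; 0% = agonist with vehicle and 100% = vehicle without agonist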
# GPR7 antag cf: confirmation of human GPR7 antagonists; AID 1952; shares compounds with GPR7 antag; GPR7-expressing cells, calcium fluorescence antagonist mode; inhibition, % at 4.4 µM; actives 52% (n = 2,400); in the data active = inhibition above about 24%;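 note: stimulated with the GPR7 agonist NPW; 0% = agonist plus vehicle and 100% = vehicle alone without agonist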
# MCHR1 antag: MCHR1 (human) antagonism in GPR7 counter-screen | shares compounds with GPR7 antag | MCHR1-expressing cells, fluorescence antagonist assay | inhibition, % at 4.4 µM | actives 62% (n = 2,400); in the data active = inhibition above about 22%;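 note: 0% = vehicle with agonist and 100% = vehicle without agonist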
# * = called active by the depositor; . = no result given. This is a sample that favours compounds with a hit; in the whole collection about 2.2% have one here.
SMILES,core dimer inh,DAGLB inh,NS3 helicase inh,GRK2 aptamer HTS,DNA FID counter,GPR7 antag,GPR7 antag cf,MCHR1 antag
O=P1(c2ccccc2)C=Cn2c1cc1c2CCCC1 (centres undefined),2,-3,1,1,-10,21*,7,10
O=C(NC1CCCC1)C(c1ccc(F)cc1)N(Cc1ccccc1)C(=O)c1csnn1 (centres undefined),-2,-1,-3,0,-35,23*,32*,22*
C=CCn1c(=N)n(CC(O)COc2ccccc2OC)c2ccccc21 (centres undefined),7,0,-5,0,12,8,.,.
COc1ccccc1N1CCN(S(=O)(=O)c2ccc3c(c2)oc(=O)n3C)CC1,3,1,11,1,-26,30*,4,-2
COc1ccc(Nc2sc(C(=O)Nc3cccc(Cl)c3)c(N)c2C(=O)Nc2ccccc2OC)cc1,36,.,17,1,-15,50*,77*,86*
Cc1ccc(C)c(OCCCNCc2ccccc2)c1,4,-2,-29,0,17,-5,.,.
COc1ccccc1C(=O)N1CCN(c2cccc(Cl)c2)CC1,5,-1,-11,2,-21,25*,15,25*
COc1ccc(CN(C)CC(O)COC(c2ccc(OC)cc2)c2ccc(OC)cc2)cc1 (centres undefined),-4,-1,-58,0,32,28*,42*,31*
CC1Cc2cc(S(=O)(=O)N3CCCC(C(=O)N4CCCCC4)C3)ccc2N1C(=O)C1CC1 (centres undefined),1,-3,-4,2,-54,28*,20,24*
Cc1ccc(C(C)C)c(OCCNCc2ccccc2)c1,-4,-8,-57,0,28,30*,21,68*
COc1ccc([C@H]2C[C@H](O)[C@@H](n3cc(-c4ccc(F)cc4)nn3)CN2CC2CCCCC2)cc1,.,-2,.,.,.,.,.,.
COc1cccc(C(=O)Nc2ccc(C(=O)c3ccncc3)cc2)c1,-13,1,23,1,-17,23*,23,47*
COc1ccc(C(C(=O)NC2CCCCC2)N(C(=O)c2ccco2)c2ccccc2OC)cc1 (centres undefined),0,-3,-3,0,-49,29*,17,14
O=C(CN1CCN(c2ccc(O)cc2)CC1)N(C1CC1)C1CCS(=O)(=O)C1 (centres undefined),.,-2,.,0,.,.,.,.
COc1ccc(OCCOC(=O)c2ccc(-n3cnnn3)cc2)cc1,3,-4,-6,1,-9,17,.,.
COc1cc(C2C(c3ccccc3)C(c3cc(OC)cc(=O)o3)C2c2ccccc2)oc(=O)c1 (centres undefined),.,-1,.,.,.,.,.,.
COc1ccccc1NC(=O)C1CCCN(c2cnccn2)C1 (centres undefined),7,1,2,0,-9,-16,.,.
Cc1cc(Cl)ccc1OCC(O)CNCCc1ccc(S(N)(=O)=O)cc1 (centres undefined),-3,-2,-17,0,11,68*,66*,73*
O=C(Nc1cccnc1)c1ccc(COc2ccccc2Br)o1,4,-2,1,4,-12,69*,33*,54*
COc1cccc(NC(=O)Nc2nc(-c3ccc(OC)c(OC)c3)cs2)c1,-20,-1,-24,0,-14,74*,92*,93*
COc1cc(CNc2ncc(-c3ccc(Br)cc3)n2C)cc(OC)c1O,-7,2,-5,0,14,-7,.,.
CCCCN(C(=O)c1ccc(C#N)cc1)c1c(N)n(CCC)c(=O)[nH]c1=O,-1,0,4,3,0,-6,.,.
COc1ccc(NC(=O)COC(=O)c2c(C)noc2C)cc1Cl,.,0,.,.,.,.,.,.
COc1ccccc1N1CCN(CC(=O)Nc2ccc(C)c(F)c2)CC1,-6,-12,-12,1,-5,26*,-3,1
COc1ccccc1OCC(=O)Nc1cccc(-c2nnc(-c3ccco3)o2)c1,3,0,12,1,-33,5,.,.
SMILES,core dimer inh,DAGLB inh,NS3 helicase inh,GRK2 aptamer HTS,DNA FID counter,GPR7 antag,GPR7 antag cf,MCHR1 antag
CCCCCCCCCCOC(=O)Cn1c(COc2cccc(C)c2)[n+](C)c2ccccc21,-3,5,-55,.,24,45*,68*,85*
CC1=CN2C(=N)/C(=C/c3ccco3)C(=O)N=C2S1,-14,0,6,7,-3,-2,.,.
O=C(Nc1ccccc1)Nc1cccc(C(F)(F)F)c1,1,-5,-6,0,8,27*,41*,61*
CCC(C)n1c(SCc2ccc([N+](=O)[O-])cc2)nc2ccsc2c1=O (centres undefined),1,-12,-13,0,-6,25*,23,44*
O=C(c1cccc(S(=O)(=O)Nc2ccccc2Cl)c1)N1CCC1,-2,3,.,1,.,.,.,.
Cc1cccc(NC(=O)CNCC(=O)Nc2cccc(C)c2C)c1C,-3,3,-1,5,-13,16,.,.
C[C@@H](NC(=O)[C@@H]1Cc2ccccc2CN1C(=O)OC(C)(C)C)C(=O)NCC1CCCO1 (some centres undefined),6,2,6,1,-30,-20,.,.
COc1ccc(C(=O)CC(=O)C(=O)Nc2ccc(OC)c(Cl)c2)cc1,0,4,33,0,-18,-1,.,.
CCCC1CCC(c2ccc(OCC)cc2)=CC1=O (centres undefined),.,-11,-9,0,-28,-11,.,.
O=C(CSc1ccccn1)NC1CCCc2c1cnn2-c1ccccc1F (centres undefined),.,0,.,.,.,.,.,.
CCCN(CCC)CCOc1cc(C)ccc1C(C)C,-9,-4,-16,8,6,24*,31*,20
COc1ccc(-n2c(SCCC#N)nnc2-c2cc(Cl)ccc2OC)cc1Cl,14,-3,-7,0,-26,24*,40*,46*
CSc1nsc(SC)c1C(=O)N1CCN(S(=O)(=O)c2ccc(C)cc2)C1C(C)C (centres undefined),7,-9,3,2,-33,27*,17,46*
O=[N+]([O-])c1cc2ncccc2c2ncccc12,.,-1,.,.,.,.,.,.
O=C(CSc1ccccc1F)NC(=O)NCc1ccco1,23,1,31,0,-2,-2,.,.
COCCCN(C(=O)CSc1nc2ccccc2c(=O)n1C)c1c(N)n(Cc2ccccc2)c(=O)[nH]c1=O,.,1,.,.,.,.,.,.
COc1ccccc1CC(=O)N1CCN(c2ccc([N+](=O)[O-])cc2)CC1,1,2,5,2,-16,25*,7,36*
